Published values pooled from the literature.
Each line is one published result; the experiments were not run side by side.
Target: Mitogen-activated protein kinase kinase kinase 12 (MAP3K12, Homo sapiens, UniProt Q12852)
Residues used in one study (Q12852 1-859): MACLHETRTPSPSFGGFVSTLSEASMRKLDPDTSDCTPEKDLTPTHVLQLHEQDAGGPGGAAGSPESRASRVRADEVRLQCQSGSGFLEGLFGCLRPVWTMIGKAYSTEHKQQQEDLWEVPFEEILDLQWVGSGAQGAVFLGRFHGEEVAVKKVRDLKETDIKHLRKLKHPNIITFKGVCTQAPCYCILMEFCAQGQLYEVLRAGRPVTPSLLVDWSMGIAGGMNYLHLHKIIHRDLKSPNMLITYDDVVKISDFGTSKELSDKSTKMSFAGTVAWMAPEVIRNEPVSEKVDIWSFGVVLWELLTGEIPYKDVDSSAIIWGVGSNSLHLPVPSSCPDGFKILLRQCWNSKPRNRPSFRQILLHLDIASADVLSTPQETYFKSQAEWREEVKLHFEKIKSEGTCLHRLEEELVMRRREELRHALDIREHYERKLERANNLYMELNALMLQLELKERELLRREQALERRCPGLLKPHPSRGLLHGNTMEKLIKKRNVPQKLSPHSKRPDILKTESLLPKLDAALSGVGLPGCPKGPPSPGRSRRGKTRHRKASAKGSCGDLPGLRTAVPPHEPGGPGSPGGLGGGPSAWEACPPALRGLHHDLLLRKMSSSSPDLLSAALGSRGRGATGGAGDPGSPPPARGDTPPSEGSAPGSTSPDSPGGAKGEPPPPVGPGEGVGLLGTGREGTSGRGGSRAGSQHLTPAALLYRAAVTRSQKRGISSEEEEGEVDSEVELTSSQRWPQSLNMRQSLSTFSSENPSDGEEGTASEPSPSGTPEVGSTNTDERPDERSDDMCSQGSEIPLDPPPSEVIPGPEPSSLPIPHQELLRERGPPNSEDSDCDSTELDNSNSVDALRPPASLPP

O=C(NS(=O)(=O)c1ccc(NCC2CCOCC2)c([N+](=O)[O-])c1)c1ccc(N2CCN(Cc3ccc(C(F)(F)F)cc3-c3ccc(Cl)cc3)CC2)cc1Oc1cnc2[nH]ccc2c1
remaining binding (cell-free assay, competition with immobilised ligand; 1 µM): 100%

Cc1cnc(Nc2ccc(C(=O)N3CCC(N4CCCC4)CC3)cc2)nc1-c1cc2ccccc2s1
remaining binding (binding, competition with immobilised ligand; 1 µM): 8.3%

c1cnn2ncc(-c3ccnc(N4CCC45COC5)n3)c2c1
remaining binding (binding; 1 µM): 74%

CNC(=O)[C@@H]1CC[C@@H](n2c(-c3ccc4cnccc4c3)nc3ccc(C(=O)NCc4cccc(C(N)=O)c4)cc32)C1
remaining binding (binding, competition with immobilised ligand; 1 µM): 100%

O=C1CCc2cc(Nc3cc(OC4CCOCC4)c([N+](=O)[O-])cc3Cl)ccc2N1
remaining binding (cell-free assay, competition with immobilised ligand; 1 µM): 100%

COc1ncc2cc3ccccc3nc2c1C#N
remaining binding (cell-free assay, competition with immobilised ligand; 5 µM): 81%

CCN1CCN(Cc2ccc(C(=O)Nc3ccc(C)c(Oc4ccc5c(c4)CC(=O)N5)c3)cc2C(F)(F)F)CC1
remaining binding (binding, competition with immobilised ligand; 1 µM): 100%

O=C(NCCCN1CCOCC1)c1ccc(Nc2ncc(Cl)c(-c3ccc(Cl)s3)n2)cc1
remaining binding (binding, competition with immobilised ligand; 1 µM): 33%

CN(CCCC(F)(F)F)c1nccc(-c2cnn3ncccc23)n1
remaining binding (binding; 1 µM): 100%

FC(F)(F)c1ccc2c(c1)nc(-c1cccnc1)n2C1CC1
remaining binding (cell-free assay, competition with immobilised ligand; 1 µM): 100%

O=C(NCC1CCOCC1)c1n[nH]cc1NC(=O)c1c(F)cccc1F
remaining binding (binding, competition with immobilised ligand; 1 µM): 85%

O=C(N1CCS(=O)(=O)CC1)N1C[C@H](c2ccc(OC(F)(F)F)cc2)C[C@H](c2nc(C3CC3)no2)C1
remaining binding (cell-free assay, competition with immobilised ligand; 1 µM): 0%

N[C@H]1CCN(c2nccc(-c3cnn4ncccc34)n2)C1
remaining binding (binding; 1 µM): 71%

Cc1nc(N2CC[C@@H](O)C2)ncc1-c1cc(C(F)(F)F)cc2[nH]ncc12
remaining binding (binding, competition with immobilised ligand; 1 µM): 99%

C[C@H]1CCN(c2nccc(-c3cnn4ncccc34)n2)C1
remaining binding (binding; 1 µM): 100%

C[C@@H]1CN(c2cc(-c3n[nH]c4ccc(OC5(C)CC5)cc34)ncn2)C[C@H](C)O1
remaining binding (cell-free assay, competition with immobilised ligand; 0.1 µM): 82%

CC1CCCN1c1nccc(-c2cnn3ncccc23)n1 (centres unmarked)
remaining binding (binding; 1 µM): 100%

O=C(c1ccc(Nc2ncc(Cl)c(-c3ccc(Cl)s3)n2)cc1)N1CCC(N2CCCC2)CC1
remaining binding (binding, competition with immobilised ligand; 1 µM): 7.8%

F[C@@H]1CCN(c2nccc(-c3cnn4ncccc34)n2)C1
remaining binding (binding; 1 µM): 100%

COc1cnc(Nc2cccc(S(N)(=O)=O)c2)nc1N1CCN(c2ccccc2)CC1
remaining binding (binding, competition with immobilised ligand; 1 µM): 72%
